One test addresses T1, Caspase-7 (Homo sapiens, UniProt P55210).
T1 sequence (P55210 whole entry): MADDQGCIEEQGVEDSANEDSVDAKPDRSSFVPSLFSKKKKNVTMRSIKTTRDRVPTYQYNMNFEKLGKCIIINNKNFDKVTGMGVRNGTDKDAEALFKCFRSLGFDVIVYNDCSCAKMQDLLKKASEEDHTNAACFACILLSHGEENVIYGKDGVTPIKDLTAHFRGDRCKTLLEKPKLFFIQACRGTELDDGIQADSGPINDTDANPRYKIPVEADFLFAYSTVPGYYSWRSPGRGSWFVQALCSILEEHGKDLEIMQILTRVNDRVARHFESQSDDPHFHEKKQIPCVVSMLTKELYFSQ
Briefly: Inhibition of human recombinant caspase 7 using Ac-DEVD-AMC substrate assessed as accumulation of cleaved fluorogenic product. A digest of the protocol: (§1)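 Inhibitor in DMSO (1−5%) at final 500 μM down to 5 pM in tenfold steps, preincubated 10 min. Peptide-AMC substrate then added (final 10 μM) and reacted 10 min at 37 °C. Released AMC read by fluorescence, excitation 360 nm, emission 460 nm.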

Another test concerns the target T2, Caspase-3 (Homo sapiens, UniProt P42574).
T2 sequence (P42574 whole entry): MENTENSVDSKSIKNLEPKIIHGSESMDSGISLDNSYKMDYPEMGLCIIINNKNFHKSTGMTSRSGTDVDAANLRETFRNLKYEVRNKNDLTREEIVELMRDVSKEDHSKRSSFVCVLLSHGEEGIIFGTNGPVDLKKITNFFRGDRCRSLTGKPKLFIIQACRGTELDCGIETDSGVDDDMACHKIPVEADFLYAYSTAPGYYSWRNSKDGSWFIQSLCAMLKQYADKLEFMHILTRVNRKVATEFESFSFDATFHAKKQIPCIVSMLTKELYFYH
Briefly: Inhibition of human recombinant caspase 3 using Ac-DEVD-AMC substrate assessed as accumulation of cleaved fluorogenic product. A digest of the protocol:
as §1

A further test has as its target T3, Caspase-6 (Homo sapiens, UniProt P55212).
T3 sequence (P55212 whole entry): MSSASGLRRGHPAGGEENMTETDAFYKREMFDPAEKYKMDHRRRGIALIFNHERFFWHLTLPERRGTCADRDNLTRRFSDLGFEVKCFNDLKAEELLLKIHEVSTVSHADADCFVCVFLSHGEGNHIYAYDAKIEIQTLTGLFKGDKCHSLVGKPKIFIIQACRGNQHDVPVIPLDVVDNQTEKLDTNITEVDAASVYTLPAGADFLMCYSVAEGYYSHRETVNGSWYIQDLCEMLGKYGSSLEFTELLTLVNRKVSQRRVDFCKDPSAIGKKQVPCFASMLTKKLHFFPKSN
Nature of the test: Inhibition of human recombinant caspase 6 using Ac-VEID-AMC substrate assessed as accumulation of cleaved fluorogenic product. The essentials:
as §1

For a further test, the target named is T4, Caspase-1 (Homo sapiens, UniProt P29466).
T4 sequence (P29466 whole entry): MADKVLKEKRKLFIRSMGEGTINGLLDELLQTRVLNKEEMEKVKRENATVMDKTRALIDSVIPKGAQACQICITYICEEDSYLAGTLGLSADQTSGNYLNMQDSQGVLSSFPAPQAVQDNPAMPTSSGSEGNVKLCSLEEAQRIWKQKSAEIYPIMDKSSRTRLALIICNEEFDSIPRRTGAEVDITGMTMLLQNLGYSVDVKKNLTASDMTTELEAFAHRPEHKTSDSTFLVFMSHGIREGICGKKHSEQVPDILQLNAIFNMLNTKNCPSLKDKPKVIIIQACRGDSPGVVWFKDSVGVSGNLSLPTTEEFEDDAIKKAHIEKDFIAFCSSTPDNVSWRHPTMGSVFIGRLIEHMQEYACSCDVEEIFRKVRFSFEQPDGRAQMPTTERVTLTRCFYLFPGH
Briefly: Inhibition of human recombinant caspase 1 using Ac-YVAD-AMC substrate assessed as accumulation of cleaved fluorogenic product. The essentials: as §1

The values that follow come from ChEMBL document CHEMBL3352284, “Synthesis of 7-halogenated isatin sulfonamides: nonradioactive counterparts of caspase-3/-7 inhibitor-based potential radiopharmaceuticals for molecular imaging of apoptosis” (J Med Chem, 2014).

As to `COC[C@@H]1CCCN1S(=O)(=O)c1cc(I)c2c(c1)C(=O)C(=O)N2`, the IC50 on Caspase-7 and on Caspase-3 was more than 500000 nM each time.

`COC[C@@H]1CCCN1S(=O)(=O)c1cc(I)c2c(c1)C(=O)C(=O)N2C`: the figures for the IC50 on Caspase-7 and on Caspase-3 were 10500 nM and 1190 nM, respectively.

On to `CCN1C(=O)C(=O)c2cc(S(=O)(=O)N3CCC[C@H]3COC)cc(I)c21`, for which the IC50 is 20.1 nM on Caspase-7 and 210 nM at Caspase-3.

`CCCN1C(=O)C(=O)c2cc(S(=O)(=O)N3CCC[C@H]3COC)cc(I)c21`: the IC50 was found to be 42.4 nM at Caspase-7 and 124 nM at Caspase-3.

In the case of `CCCCN1C(=O)C(=O)c2cc(S(=O)(=O)N3CCC[C@H]3COC)cc(I)c21`, the IC50 at Caspase-6 was more than 500000 nM; at Caspase-7 it was 907 nM; on Caspase-3 it was 17.4 nM; at Caspase-1, more than 500000 nM.

On to `COC[C@@H]1CCCN1S(=O)(=O)c1cc(I)c2c(c1)C(=O)C(=O)N2CCCF`, for which the IC50 is 28500 nM at Caspase-6, 20.1 nM on Caspase-3 and more than 500000 nM at Caspase-1.

For `COC[C@@H]1CCCN1S(=O)(=O)c1cc(I)c2c(c1)C(=O)C(=O)N2CCCCF`, the IC50 worked out at 500000 nM on Caspase-6, 68.1 nM at Caspase-7, 50.7 nM at Caspase-3 and 500000 nM on Caspase-1.

As to `COC[C@@H]1CCCN1S(=O)(=O)c1cc(I)c2c(c1)C(=O)C(=O)N2CCCCO`, the IC50 at Caspase-6 came to 500000 nM; at Caspase-7, 279 nM; on Caspase-3, 33.2 nM; on Caspase-1, 500000 nM.

As to `COC[C@@H]1CCCN1S(=O)(=O)c1cc(Br)c2c(c1)C(=O)C(=O)N2`, the IC50 at Caspase-7 and on Caspase-3 was more than 500000 nM each time.

With `COC[C@@H]1CCCN1S(=O)(=O)c1cc(Br)c2c(c1)C(=O)C(=O)N2C`, the IC50 amounted to 553 nM at Caspase-7 and 353 nM at Caspase-3.

As to `CCN1C(=O)C(=O)c2cc(S(=O)(=O)N3CCC[C@H]3COC)cc(Br)c21`, the IC50 on Caspase-3 came to 133 nM.

`CCCN1C(=O)C(=O)c2cc(S(=O)(=O)N3CCC[C@H]3COC)cc(Br)c21`: the IC50 at Caspase-7 came to 157 nM; at Caspase-3, 26.2 nM.

Take `CCCCN1C(=O)C(=O)c2cc(S(=O)(=O)N3CCC[C@H]3COC)cc(Br)c21`: the IC50 at Caspase-7 worked out at 3.3 nM; at Caspase-3, 46.9 nM.

As for `COC[C@@H]1CCCN1S(=O)(=O)c1cc(Br)c2c(c1)C(=O)C(=O)N2CCCF`, the IC50 on Caspase-7 was 20.1 nM; at Caspase-3, 81.4 nM.

`COC[C@@H]1CCCN1S(=O)(=O)c1cc(Br)c2c(c1)C(=O)C(=O)N2CCCCF`: the IC50 on Caspase-7 came out at 5.95 nM; on Caspase-3 it was 31.5 nM.

Take `COC[C@@H]1CCCN1S(=O)(=O)c1cc(Br)c2c(c1)C(=O)C(=O)N2CCCCO`: the IC50 on Caspase-6 was more than 500000 nM; at Caspase-7 it was 22.7 nM; on Caspase-3, 2.6 nM; on Caspase-1, more than 500000 nM.

For `COC[C@@H]1CCCN1S(=O)(=O)c1cc(Cl)c2c(c1)C(=O)C(=O)N2`, the IC50 at Caspase-6 is more than 500000 nM; on Caspase-7, more than 500000 nM; at Caspase-3, more than 500000 nM; at Caspase-1, 500000 nM.

With `CCCCN1C(=O)C(=O)c2cc(S(=O)(=O)N3CCC[C@H]3COC)cc(Cl)c21`, the IC50 on Caspase-6 came to 500000 nM; on Caspase-7 it was 263 nM; at Caspase-3, 57.7 nM; on Caspase-1, 500000 nM.

`COC[C@@H]1CCCN1S(=O)(=O)c1cc(Cl)c2c(c1)C(=O)C(=O)N2CCCCF`: the IC50 on Caspase-6 was 500000 nM; on Caspase-7, 55.7 nM; on Caspase-3, 4.8 nM; at Caspase-1, 2590 nM.

Take `COC[C@@H]1CCCN1S(=O)(=O)c1cc(F)c2c(c1)C(=O)C(=O)N2`: the IC50 was more than 500000 nM at Caspase-6, 6620 nM at Caspase-7, more than 500000 nM on Caspase-3 and more than 500000 nM at Caspase-1.

As for `CCCCN1C(=O)C(=O)c2cc(S(=O)(=O)N3CCC[C@H]3COC)cc(F)c21`, the IC50 on Caspase-6 came to 78900 nM; on Caspase-7, 9.7 nM; at Caspase-3 it was 2.9 nM; on Caspase-1, 9970 nM.

Turning to `COC[C@@H]1CCCN1S(=O)(=O)c1cc(F)c2c(c1)C(=O)C(=O)N2CCCCF`, the IC50 turned out to be 12900 nM on Caspase-6, 39.3 nM on Caspase-7, 41 nM on Caspase-3 and 7430 nM at Caspase-1.

As to `COC[C@@H]1CCCN1S(=O)(=O)c1ccc2c(c1)C(=O)C(=O)N2`, the figures for the IC50 at Caspase-6 and on Caspase-1 were 500000 nM and more than 500000 nM, respectively.

One may read the IC50 as the midpoint of a concentration-inhibition curve.
